Experimental data from ChEMBL document CHEMBL1148342, “Synthesis, X-ray crystal structures, stabilities, and in vitro cytotoxic activities of new heteroarylacrylonitriles” (J Med Chem, 2004).
pIC50: −log10 of the molar value.

Experiments:
5637 [1] = experiment: Growth inhibition against human 5637 cell lines; type: functional, cell-based
Procedure, shortened: (§1)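 Cells were grown in RPMI-1640 with 2 g/L NaHCO3 and 10% FCS at 37 °C in 5% CO2, seeded at 1000 cells/well, and dosed 24 h later at five geometric dilutions for 96 h of continuous exposure. Cells were then glutaraldehyde-fixed and stained with crystal violet, with OD read at 570 nm. IC50 was taken from the dose–response data.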

DAN-G = experiment: Growth inhibition against human DAN-G cell lines; type: functional, cell-based; procedure, shortened: as §1
KYSE-510 = experiment: Cytotoxic activity against human KYSE-510 cell line at 20 uM expressed as percent growth value; type: functional
Procedure, shortened: (§2)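 Cells in RPMI-1640 with 10% FCS were seeded (1000 cells/well; KYSE-510 500, LCLC-103H 250), then exposed 24 h later for 96 h. Read-out was crystal violet staining of glutaraldehyde-fixed cells at OD 570 nm. Growth (%) = (OD treated − OD at drug addition)/(OD control − OD at drug addition) × 100.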

KYSE-70 cell line [2] = experiment: Growth inhibition against human KYSE-70 cell lines; type: functional, cell-based; procedure, shortened: as §1
MCF7 = experiment: Growth inhibition against human MCF-7 cell lines; type: functional, cell-based
Procedure, shortened: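 MCF-7 was cultured in RPMI-1640 with 2 g/L NaHCO3, 10% FCS, 1 mM pyruvate, MEM salts and amino acids. Plating was 1000 cells/well, then after 24 h, 96 h of continuous exposure at five geometric dilutions. Crystal violet staining of glutaraldehyde-fixed cells was read at 570 nm, and IC50 was derived from the dose–response data.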

LCLC-103H cell line [3] = experiment: Growth inhibition against human LCLC-103H cell lines; type: functional, cell-based
Procedure, shortened: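 LCLC-103H cells were grown in RPMI-1640 with 2 g/L NaHCO3 and 10% FCS (5% CO2, 37 °C) and plated at 250 cells/well. After 24 h, five geometric dilutions were applied continuously for 96 h. Fixation was with glutaraldehyde, followed by crystal violet staining and OD at 570 nm. IC50 came from the dose–response curves.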

LCLC-103H cell line [4] = experiment: Cytotoxic activity against human LCLC-103H cell line at 20 uM expressed as percent growth value; type: functional; procedure, shortened: as §2
RT-112 = experiment: Growth inhibition against human RT-112 cell lines; type: functional, cell-based; procedure, shortened: as §1
RT-4 = experiment: Growth inhibition against human RT-4 cell lines; type: functional, cell-based; procedure, shortened: as §1
SISO [5] = experiment: Cytotoxic activity against human SISO cell line at 20 uM; type: functional; procedure, shortened: as §2
SISO [6] = experiment: Growth inhibition against human SISO cell lines; type: functional, cell-based; procedure, shortened: as §1
TERT-RPE1 = experiment: Compound was tested for growth inhibition against human h-TERTRPE1 cell lines; type: functional, cell-based
Procedure, shortened: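 The noncancerous hTERT-immortalized epithelial line h-TERT-RPE1 was grown in DMEM/F-12 with 2 g/L NaHCO3 and 10% FCS (37 °C, 5% CO2) and seeded at 1000 cells/well. Substance was added 24 h later at five geometric dilutions for 96 h continuously. The read-out was crystal violet staining after glutaraldehyde fixation, OD 570 nm, with IC50 from dose–response.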

YAPC = experiment: Compound was tested for growth inhibition against human YAPC cell lines; type: functional, cell-based; procedure, shortened: as §1
KYSE-520 cell line = experiment: Growth inhibition against human KYSE-520 cell lines; type: functional, cell-based; procedure, shortened: as §1
KYSE-510 (human) = experiment: Growth inhibition against human KYSE-510 cell lines
5637 [7] = experiment: Cytotoxic activity against human 5637 cell line at 20 uM expressed as percent growth value; type: functional; procedure, shortened: as §2
KYSE-70 cell line [8] = experiment: Cytotoxic activity against human KYSE-70 cell line at 20 uM expressed as percent growth value; type: functional; procedure, shortened: as §2

Compound | pIC50 (MCF7; Homo sapiens, MCF7) | pIC50 (5637 [1]; Homo sapiens) | pIC50 (DAN-G; Homo sapiens, DAN-G) | Activity (KYSE-510) | pIC50 (KYSE-70 cell line [2]; Homo sapiens, KYSE-70) | pIC50 (LCLC-103H cell line [3]; Homo sapiens, LCLC-103H) | Activity (LCLC-103H cell line [4]) | pIC50 (RT-112; Homo sapiens, RT-112) | pIC50 (RT-4; Homo sapiens, RT-4) | Activity (SISO [5]) | pIC50 (SISO [6]; Homo sapiens, SISO) | pIC50 (TERT-RPE1; Homo sapiens, RPE-1) | pIC50 (YAPC; Homo sapiens, YAPC) | pIC50 (KYSE-520 cell line; Homo sapiens, KYSE-520) | pIC50 (KYSE-510 (human); Homo sapiens, KYSE-510) | Activity 5637 [7] | Activity (KYSE-70 cell line [8]) | further results
N#C/C(=C\c1cccc([N+](=O)[O-])c1)c1n[nH]c(-c2ccccc2)n1 |  |  |  | 108 |  |  | 56.4 |  |  | 85.5 |  |  |  |  |  |  |  | 
CN(C)c1ccc(/C=C(\C#N)c2nc3ccccc3[nH]2)cc1 |  |  |  |  |  |  |  |  |  | 95 |  |  |  |  |  | 61.1 | 124.4 | 
N#C/C(=C\c1ccc(OC(F)(F)F)cc1)c1nc2ccccc2[nH]1 |  |  |  |  |  |  |  |  |  | 71.7 |  |  |  |  |  | 66 | 96.7 | 
COc1ccc(/C=C(\C#N)c2nc3ccccc3[nH]2)cc1 |  |  |  |  |  |  |  |  |  | 72.1 |  |  |  |  |  | 64.9 | 75.8 | 
Cc1n[nH]c(/C(C#N)=C/c2cccc([N+](=O)[O-])c2)n1 |  |  |  | 94.1 |  |  | 68.8 |  |  | 98.1 |  |  |  |  |  |  |  | 
Cc1ccc(/C=C(\C#N)c2nc3ccccc3[nH]2)s1 |  | 4.70 | < 4.70 |  |  | 5.68 | 5.9 |  | < 4.70 | 64.5 | < 4.70 |  |  |  |  | 47.8 |  | 
N#C/C(=C\c1ccco1)c1nc2ccccc2[nH]1 |  |  |  |  |  |  |  |  |  | 106.1 |  |  |  |  |  | 86.1 | 56.6 | 
N#C/C(=C\c1ccc(C#N)cc1)c1nc2ccccc2[nH]1 |  |  |  |  |  |  |  |  |  | 99.2 |  |  |  |  |  | 75.6 | 99.3 | 
N#C/C(=C\c1ccc([N+](=O)[O-])cc1)c1nc2ccccc2[nH]1 |  |  |  |  |  |  |  |  |  | 99.2 |  |  |  |  |  | 73.9 | 88 | 
N#C/C(=C\c1ccc(Cl)s1)c1nc2ccccc2[nH]1 |  | 4.65 | < 4.70 |  |  | 5.71 | 13.4 |  | < 4.70 | 102.2 | < 4.70 |  |  |  |  | 44.6 |  | 
N#C/C(=C\c1csc([N+](=O)[O-])c1)c1nc2ccccc2[nH]1 |  | < 4.70 | < 4.70 |  |  | 5.85 | 8.6 |  | < 4.70 | 82.3 | < 4.70 | < 5.30 |  |  |  | 80 |  | 
CISPLATIN |  |  |  |  |  |  |  |  |  |  |  |  |  |  |  |  |  | pIC50 5637 [1]: 6.51; pIC50 (DAN-G; dan-g): 5.86; pIC50 (KYSE-70 cell line [2]; kyse-70): 5.83; pIC50 (MCF7; mcf7): 6.13; pIC50 (LCLC-103H cell line [3]; lclc-103h): 5.79; pIC50 (RT-112; rt-112): 5.67; pIC50 (RT-4; rt-4): 5.43; pIC50 (SISO [6]; siso): 6.70; pIC50 (TERT-RPE1; tert-rpe1): 5.52; pIC50 (YAPC; yapc): 5.22; pIC50 (KYSE-520 cell line; kyse-520): 5.29; pIC50 (KYSE-510 (human); kyse-510): 6.06

Now from value to compound, other results behind:

pIC50 (MCF7; Homo sapiens, MCF7) | Compound | pIC50 (5637 [1]; Homo sapiens) | pIC50 (DAN-G; Homo sapiens, DAN-G) | Activity (KYSE-510) | pIC50 (KYSE-70 cell line [2]; Homo sapiens, KYSE-70) | pIC50 (LCLC-103H cell line [3]; Homo sapiens, LCLC-103H) | Activity (LCLC-103H cell line [4]) | pIC50 (RT-112; Homo sapiens, RT-112) | pIC50 (RT-4; Homo sapiens, RT-4) | Activity (SISO [5]) | pIC50 (SISO [6]; Homo sapiens, SISO) | pIC50 (TERT-RPE1; Homo sapiens, RPE-1) | pIC50 (YAPC; Homo sapiens, YAPC) | pIC50 (KYSE-520 cell line; Homo sapiens, KYSE-520) | pIC50 (KYSE-510 (human); Homo sapiens, KYSE-510) | Activity 5637 [7] | Activity (KYSE-70 cell line [8]) | further results
5.79 | N#C/C(=C\c1ccc([N+](=O)[O-])o1)c1n[nH]c(-c2ccccc2)n1 | 5.91 | 5.82 | -20.9 | 5.93 | 6.15 | -8.4 | 5.82 | 5.73 | -7.9 | 5.92 | 5.94 | 5.85 | 5.79 | 5.87 |  |  | 
6.21 | N#C/C(=C\c1ccc([N+](=O)[O-])o1)c1n[nH]c(Cc2ccccc2)n1 | 6.40 | 6.31 | -20.7 | 6.40 | 6.54 | -7.3 | 6.12 | 5.86 | -8.1 | 6.43 | 6.38 | 6.35 | 6.12 | 6.21 |  |  | 
5.83 | Cc1n[nH]c(/C(C#N)=C/c2ccc([N+](=O)[O-])o2)n1 | 6.27 | 6.00 | -21.3 | 6.18 | 6.46 | -8.4 | 6.00 | 5.83 | -8.7 | 6.57 | 6.16 | 6.07 | 6.07 | 6.05 |  |  | 
5.83 | CN(C)c1ccc(/C=C(\C#N)c2n[nH]c(Cc3ccccc3)n2)cc1 | 5.86 | 5.39 | -1.01 | 5.60 | 5.78 | -1.8 | 5.43 | 5.60 | 1.2 | 5.49 |  | 5.46 | 5.20 | 5.47 |  |  | 
6.19 | N#C/C(=C\c1ccc([N+](=O)[O-])o1)c1nc2ccccc2[nH]1 | 6.32 | 6.16 | -21.2 | 6.35 | 6.39 | -8 | 6.16 | 6.00 | -8.2 | 6.48 | 6.22 | 6.24 | 6.21 | 6.12 |  |  | 
5.04 | N#C/C(=C\c1ccc(C(F)(F)F)cc1)c1nc2ccccc2[nH]1 | 4.91 | 4.75 |  | 4.81 | 5.80 |  |  | 4.79 | 61.8 | 4.85 |  |  |  |  | 34.4 | 69.7 | 
6.17 | N#C/C(=C\c1ccc([N+](=O)[O-])s1)c1n[nH]c(-c2ccccc2)n1 | 6.32 | 6.38 | -21.7 | 6.46 | 6.27 | -6.5 | 6.08 | 5.99 | -9.9 | 6.05 | 6.38 | 6.49 | 6.24 | 6.20 |  |  | 
6.38 | N#C/C(=C\c1ccc([N+](=O)[O-])s1)c1n[nH]c(Cc2ccccc2)n1 | 6.49 | 6.30 | -21.3 | 6.38 | 6.51 | -8.4 | 6.19 | 6.23 | -8.7 | 6.11 | 6.29 | 6.44 | 6.54 | 6.28 |  |  | 
6.42 | Cc1n[nH]c(/C(C#N)=C/c2ccc([N+](=O)[O-])s2)n1 | 6.66 | 6.24 | -21.3 | 6.36 | 6.48 | -8.4 | 6.17 | 6.05 | -8.8 | 6.29 | 6.16 | 6.39 | 6.22 | 6.25 |  |  | 
6.80 | N#C/C(=C\c1ccc([N+](=O)[O-])s1)c1nc2ccccc2[nH]1 | 6.82 | 6.49 | 20.5 | 6.80 | 6.77 | -6.5 | 6.44 | 6.57 | 18 | 6.51 | 6.41 | 6.80 | 6.96 | 6.48 |  |  | 
6.27 | COc1cc([C@@H]2c3cc4c(cc3[C@@H](O[C@@H]3O[C@@H]5CO[C@@H](C)O[C@H]5[C@H](O)[C@H]3O)[C@H]3COC(=O)[C@H]23)OCO4)cc(OC)c1O [ETOPOSIDE] | 6.28 | 6.42 |  | 6.10 |  |  | 6.66 | 5.88 |  | 6.82 | 7.05 | 5.88 | 6.39 | 6.15 |  |  | 
